Measurements as given in ChEMBL document CHEMBL1165941, “Design and synthesis of 2,4-disubstituted polyhydroquinolines as prospective antihyperglycemic and lipid modulating agents” (Bioorg Med Chem, 2010).
Active and inactive are the calls of the source. The calls are words filed in the database; no cut-off is given here.

How the values were obtained:
[1] = molecular target: T1, Tyrosine-protein phosphatase non-receptor type 1 (Homo sapiens) (UniProt P18031); test: Inhibition of PTP1B assessed as p-nitrophenolate ion production at 100 uM pretreated for 10 mins measured after 30 mins
T1 sequence (whole entry): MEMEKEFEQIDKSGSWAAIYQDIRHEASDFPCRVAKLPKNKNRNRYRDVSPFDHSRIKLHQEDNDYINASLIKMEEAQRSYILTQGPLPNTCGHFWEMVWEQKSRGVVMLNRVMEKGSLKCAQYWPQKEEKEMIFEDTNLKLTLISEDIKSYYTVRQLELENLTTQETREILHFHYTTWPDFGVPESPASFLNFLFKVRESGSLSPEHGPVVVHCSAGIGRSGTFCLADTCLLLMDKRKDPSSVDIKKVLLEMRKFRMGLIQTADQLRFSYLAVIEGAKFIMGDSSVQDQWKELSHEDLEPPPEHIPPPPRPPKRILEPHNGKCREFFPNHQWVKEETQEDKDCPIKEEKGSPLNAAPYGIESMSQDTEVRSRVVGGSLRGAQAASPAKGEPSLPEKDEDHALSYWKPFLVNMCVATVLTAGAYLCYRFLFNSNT
Outline: (§1)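 PTP1B was preincubated 10 min with compound, with and without 0.01% Triton X-100. Substrate was 10 mM pNPP in 50 mM HEPES pH 7.0 with 1 mM DTT and 2 mM EDTA. After 30 min at 37 °C the reaction was stopped with 0.1 N NaOH and A410 was read. Product was calculated with ε 1.78×10⁴ M⁻¹cm⁻¹. Sodium orthovanadate served as standard. IC50 came from dose–response curves.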

[2] = molecular target: Dipeptidyl peptidase 4 (Homo sapiens) (UniProt P27487); test: Inhibition of DPP4 at 100 uM after 15 mins by spectrofluorimeter
Outline: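 DPP-IV activity was measured at 37 °C as Gly-Pro-AMC (30 µM) cleavage in Tris–HCl pH 7.4 with test compound. Fluorescence was read at excitation 355 nm and emission 460 nm. The initial rate was taken over the first 15 min.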

[3] = Inhibition of alpha-glucosidase at 100 uM after 3 mins
Outline: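 α-Glucosidase (0.1 mg/mL, purified) was assayed in 67 mM sodium phosphate pH 6.8 with 1.0 mg/mL glutathione. The reaction was started with 3.0 mg/mL pNPG and followed at 405 nm every 30 s for 3 min.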

[4] = Inhibition of glycogen phosphorylase assessed as […] phosphate release at 100 uM after 30 mins
Outline: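 Glycogen phosphorylase was incubated with glycogen, glucose-1-phosphate, NaF and 5′-AMP for 30 min at 37 °C. The reaction was stopped with 10% TCA and 0.1 M sodium acetate. Samples were held overnight at 4 °C, then released Pi was measured.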

[5] = molecular target: T2, Glucose-6-phosphatase catalytic subunit 1 (Homo sapiens) (UniProt P35575); test: Inhibition of glucose-6-phosphatase assessed as inositol phosphate release at 100 uM after 30 mins; details: in the assay text read “inorganic phosphate” for “inositol phosphate”
T2 sequence (whole entry): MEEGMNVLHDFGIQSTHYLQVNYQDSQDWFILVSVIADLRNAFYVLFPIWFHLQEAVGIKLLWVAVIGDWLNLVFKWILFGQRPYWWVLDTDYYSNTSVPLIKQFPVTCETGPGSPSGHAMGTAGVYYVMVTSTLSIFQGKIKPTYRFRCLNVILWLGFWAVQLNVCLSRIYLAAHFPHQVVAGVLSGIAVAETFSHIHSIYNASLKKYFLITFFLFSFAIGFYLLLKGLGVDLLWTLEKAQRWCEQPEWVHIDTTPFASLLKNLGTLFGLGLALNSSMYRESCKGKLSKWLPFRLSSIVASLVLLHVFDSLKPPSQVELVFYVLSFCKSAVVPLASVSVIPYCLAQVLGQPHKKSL
Outline: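 Glucose-6-phosphatase was assayed in 0.3 M citrate pH 6.0 with 28 mM EDTA, 14 mM NaF, 200 mM glucose-6-phosphate and enzyme protein. After 30 min at 37 °C the reaction was stopped with 10% TCA. Activity was expressed as µmol Pi released per min per mg protein.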

Rattus norvegicus [6] = test: Antihyperglycemic activity in Sprague-Dawley albino rat streptozotocin-induced beta-cell damaged diabetic model assessed as decrease of blood glucose level at 100 mg/kg, po administered 30 mins before glucose challenge measured after 24 hrs by glucometer; type: functional; set-up: scale not given: the % may be the effect or the level left
Outline: (§2)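 Rats were made diabetic with streptozotocin 60 mg/kg ip in 100 mM citrate pH 4.5 after an overnight fast. Animals with glucose 144–270 mg/dl at 48 h were used, 5–6 per group. Compounds were given 100 mg/kg orally in 1.0% gum acacia. Sucrose 2.5 g/kg followed 30 min later. Glucose was read by glucostrips up to 300 min and at 24 h. Non-responders were excluded. Percent activity came from AUC versus control.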

Rattus norvegicus [7] = test: Antihyperglycemic activity in Sprague-Dawley albino rat streptozotocin-induced beta-cell damaged diabetic model assessed as decrease of blood glucose level at 100 mg/kg, po administered 30 mins before glucose challenge measured after 5 hrs by glucometer; type: functional; set-up: scale not given: the % may be the effect or the level left; outline: as §2
Rattus norvegicus [8] = test: Antihyperglycemic activity in Charles Foster-Wistar albino rat sucrose loaded model assessed as decrease of blood glucose level at 100 mg/kg, po administered 30 mins before glucose challenge measured up to 120 mins by glucometer; type: functional; set-up: scale not given: the % may be the effect or the level left; details: in the assay text read “Sprague-Dawley” for “Charles Foster-Wistar”
Outline: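 Sprague–Dawley male rats with blood glucose 60–80 mg/dl, 5–6 per group, received 100 mg/kg orally as a suspension in 1.0% gum acacia; controls received vehicle. Sucrose 10.0 g/kg was given orally 30 min later. Glucose was read by glucometer at 30, 60, 90 and 120 min. Food was withheld. Percent activity came from AUC versus control.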

[9] = molecular target: T3, Tyrosine-protein phosphatase non-receptor type 1 (Homo sapiens, UniProt P18031); test: Inhibition of PTP1B assessed as p-nitrophenolate ion production pretreated for 10 mins measured after 30 mins; outline: as §1
T3 sequence (P18031 whole entry): T1 sequence (whole entry)

Dipeptidyl peptidase 4 (Homo sapiens), sequence (P27487 whole entry, looked up): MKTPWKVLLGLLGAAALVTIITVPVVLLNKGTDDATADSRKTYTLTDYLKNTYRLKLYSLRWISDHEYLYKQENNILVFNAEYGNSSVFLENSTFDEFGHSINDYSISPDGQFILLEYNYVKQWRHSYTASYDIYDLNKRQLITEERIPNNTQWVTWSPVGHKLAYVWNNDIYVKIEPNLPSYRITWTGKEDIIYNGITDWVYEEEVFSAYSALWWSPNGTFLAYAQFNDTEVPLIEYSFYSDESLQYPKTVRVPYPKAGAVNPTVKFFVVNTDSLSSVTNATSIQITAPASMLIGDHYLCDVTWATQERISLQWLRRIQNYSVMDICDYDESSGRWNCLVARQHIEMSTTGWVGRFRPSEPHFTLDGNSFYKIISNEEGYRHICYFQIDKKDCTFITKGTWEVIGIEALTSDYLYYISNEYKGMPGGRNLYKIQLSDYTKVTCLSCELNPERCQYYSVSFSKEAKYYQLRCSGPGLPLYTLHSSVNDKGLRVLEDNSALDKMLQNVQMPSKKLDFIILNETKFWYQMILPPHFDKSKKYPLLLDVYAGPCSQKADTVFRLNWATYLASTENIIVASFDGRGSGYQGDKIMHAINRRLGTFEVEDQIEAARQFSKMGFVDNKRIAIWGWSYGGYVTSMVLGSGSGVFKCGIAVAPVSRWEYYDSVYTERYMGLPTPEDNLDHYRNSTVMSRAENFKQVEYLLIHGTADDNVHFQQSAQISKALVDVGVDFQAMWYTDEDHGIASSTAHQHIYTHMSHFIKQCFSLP

COc1ccc(C2C=C(c3ccccc3)NC3=C2C(=O)CCC3)cc1 (stereo unspecified)
inhibition [1]: 56.8% | inhibition [2]: inactive | inhibition [3]: 7.3% | inhibition [4]: 13.8% | inhibition [5]: 17.3% | Activity (Rattus norvegicus [6]): 19.4% | Activity (Rattus norvegicus [7]): 17.5% | Activity (Rattus norvegicus [8]): 29.6%

CCOC(=O)C1=CC(c2ccc(OC)cc2)C2=C(CC(C)(C)CC2=O)N1 (stereo unspecified)
inhibition [1]: 66.7% | inhibition [2]: 16.5% | inhibition [3]: inactive | inhibition [4]: 40.4% | inhibition [5]: 23.8% | Activity (Rattus norvegicus [8]): 12.9%

CC1(C)CC(=O)C2=C(C1)NC(C(=O)O)=CC2c1ccc(F)cc1 (stereo unspecified)
inhibition [1]: 27% | inhibition [2]: inactive | inhibition [3]: 1.4% | inhibition [4]: 46.6% | inhibition [5]: 16.8% | Activity (Rattus norvegicus [6]): 23.6% | Activity (Rattus norvegicus [7]): 27.8% | Activity (Rattus norvegicus [8]): 38.7%

CCOC(=O)C1=CC(c2ccc(Br)cc2)C2=C(CC(C)(C)CC2=O)N1 (stereo unspecified)
IC50 [9]: 16.6 µM | inhibition [1]: 65.6% | inhibition [2]: inactive | inhibition [3]: inactive | inhibition [4]: 49.3% | inhibition [5]: inactive | Activity (Rattus norvegicus [8]): 11.4%

COc1ccc(-c2cc(-c3ccccc3)nc3c2C(=O)CC(C)(C)C3)cc1
inhibition [1]: 9.1% | inhibition [2]: 22% | inhibition [3]: inactive | inhibition [4]: 31.1% | inhibition [5]: inactive | Activity (Rattus norvegicus [8]; Sprague-Dawley albino): inactive

CC1(C)CC(=O)c2c(-c3ccc(F)cc3)cc(-c3ccccc3)nc2C1
inhibition [1]: 7.9% | inhibition [2]: 13.1% | inhibition [3]: inactive | inhibition [4]: 20.3% | inhibition [5]: 11.1% | Activity (Rattus norvegicus [8]; Sprague-Dawley albino): inactive

COc1ccc(C2=CC(c3ccccc3)C3=C(CC(C)(C)CC3=O)N2)cc1 (stereo unspecified)
inhibition [1]: 53.4% | inhibition [2]: inactive | inhibition [3]: 22.4% | inhibition [4]: 18.4% | inhibition [5]: 8.34% | Activity (Rattus norvegicus [6]): 11.7% | Activity (Rattus norvegicus [7]): 11.9% | Activity (Rattus norvegicus [8]): 17.3%

CC1(C)CC(=O)C2=C(C1)NC(c1ccccc1)=CC2c1ccco1 (stereo unspecified)
IC50 [9]: 7.7 µM | inhibition [1]: 82.5% | inhibition [2]: 18.6% | inhibition [3]: inactive | inhibition [4]: 18.9% | inhibition [5]: 11.4% | Activity (Rattus norvegicus [8]): 14.6%

O=C1CCCC2=C1C(c1ccccc1)C=C(c1ccccc1)N2 (stereo unspecified)
inhibition [1]: 51.2% | inhibition [2]: inactive | inhibition [3]: inactive | inhibition [4]: 21.8% | inhibition [5]: inactive | Activity (Rattus norvegicus [6]): 13.8% | Activity (Rattus norvegicus [7]): 15.1% | Activity (Rattus norvegicus [8]): 19.7%

CCOC(=O)C1(O)CC(c2ccc(OC)cc2)C2=C(CC(C)(C)CC2=O)O1 (stereo unspecified)
inhibition [1]: 13.6% | inhibition [2]: inactive | inhibition [3]: inactive | inhibition [4]: inactive | inhibition [5]: inactive | Activity (Rattus norvegicus [8]; Sprague-Dawley albino): inactive

CCOC(=O)C1=CC(c2ccc(Cl)cc2)C2=C(CC(C)(C)CC2=O)N1 (stereo unspecified)
inhibition [1]: 53.8% | inhibition [2]: 12.5% | inhibition [3]: inactive | inhibition [4]: 56.7% | inhibition [5]: 11.3% | Activity (Rattus norvegicus [8]): 11.4%

CCOC(=O)C1=CC(c2ccc(F)cc2)C2=C(CC(C)(C)CC2=O)N1 (stereo unspecified)
IC50 [9]: 4.7 µM | inhibition [1]: 87.2% | inhibition [2]: 9.8% | inhibition [3]: 15.8% | inhibition [4]: 61.2% | inhibition [5]: inactive | Activity (Rattus norvegicus [6]): 23.4% | Activity (Rattus norvegicus [7]): 24.8% | Activity (Rattus norvegicus [8]): 35.9%

CCOC(=O)C1(O)CC(c2ccc(Br)cc2)C2=C(CC(C)(C)CC2=O)O1 (stereo unspecified)
inhibition [1]: 4.7% | inhibition [2]: inactive | inhibition [3]: inactive | inhibition [4]: 12.3% | inhibition [5]: inactive | Activity (Rattus norvegicus [8]; Sprague-Dawley albino): inactive

CN(C)C(=N)NC(=N)N [METFORMIN]
Activity (Rattus norvegicus [6]): 20.2% | Activity (Rattus norvegicus [7]): 18% | Activity (Rattus norvegicus [8]): 13.5%

SODIUM ORTHOVANAD
inhibition [2]: 57.8%

CCOC(=O)C1=CC(c2ccccc2)C2=C(CC(C)(C)CC2=O)N1 (stereo unspecified)
inhibition [1]: 43.3% | inhibition [2]: inactive | inhibition [3]: inactive | inhibition [4]: 49.5% | inhibition [5]: inactive | Activity (Rattus norvegicus [6]): 11.3% | Activity (Rattus norvegicus [7]): 7.1% | Activity (Rattus norvegicus [8]): 16.6%

CC1(C)CC(=O)C2=C(C1)NC(c1ccccc1)=CC2c1ccc([N+](=O)[O-])cc1 (stereo unspecified)
IC50 [9]: 6.1 µM | inhibition [1]: 84.7% | inhibition [2]: inactive | inhibition [3]: 22.4% | inhibition [4]: inactive | inhibition [5]: inactive | Activity (Rattus norvegicus [8]): 14.1%

CC1(C)CC(=O)C2=C(C1)NC(c1ccccc1)=CC2c1c[nH]c2ccccc12 (stereo unspecified)
inhibition [1]: 54.5% | inhibition [2]: inactive | inhibition [3]: inactive | inhibition [4]: 39.7% | inhibition [5]: 26.7% | Activity (Rattus norvegicus [6]): 13.2% | Activity (Rattus norvegicus [7]): 8.1% | Activity (Rattus norvegicus [8]): 17.3%

COc1ccc(C2C=C(c3ccccc3)NC3=C2C(=O)CC(C)(C)C3)cc1 (stereo unspecified)
IC50 [9]: 14.5 µM | inhibition [1]: 71.8% | inhibition [2]: 8.6% | inhibition [3]: inactive | inhibition [4]: inactive | inhibition [5]: inactive | Activity (Rattus norvegicus [6]): 10.9% | Activity (Rattus norvegicus [7]): 8.8% | Activity (Rattus norvegicus [8]): 17.8%

COc1ccc(Cl)cc1C(=O)NCCc1ccc(S(=O)(=O)NC(=O)NC2CCCCC2)cc1 [GLYBURIDE]
Activity (Rattus norvegicus [6]): 28.4% | Activity (Rattus norvegicus [7]): 25.6% | Activity (Rattus norvegicus [8]): 32.5%

CCOC(=O)C1(O)CC(c2ccccc2)C2=C(CC(C)(C)CC2=O)O1 (stereo unspecified)
inhibition [1]: 21.3% | inhibition [2]: inactive | inhibition [3]: inactive | inhibition [4]: inactive | inhibition [5]: inactive | Activity (Rattus norvegicus [8]; Sprague-Dawley albino): inactive

Cc1ccc(C2=CC(c3ccccc3)C3=C(CC(C)(C)CC3=O)N2)cc1 (stereo unspecified)
IC50 [9]: 19.6 µM | inhibition [1]: 62.3% | inhibition [2]: inactive | inhibition [3]: inactive | inhibition [4]: 31.7% | inhibition [5]: inactive | Activity (Rattus norvegicus [8]): 11.4%

CCOC(=O)C1(O)CC(c2ccc(Cl)cc2)C2=C(CC(C)(C)CC2=O)O1 (stereo unspecified)
inhibition [1]: 16.5% | inhibition [2]: inactive | inhibition [3]: inactive | inhibition [4]: 7.6% | inhibition [5]: inactive | Activity (Rattus norvegicus [8]; Sprague-Dawley albino): inactive

CC1(C)CC(=O)c2c(-c3ccc(Cl)cc3)cc(-c3ccccc3)nc2C1
inhibition [1]: 18.6% | inhibition [2]: 29.4% | inhibition [3]: inactive | inhibition [4]: 13.8% | inhibition [5]: 11.3% | Activity (Rattus norvegicus [8]; Sprague-Dawley albino): inactive

Cc1ccc(C2=CC(c3ccccc3)C3=C(CCCC3=O)N2)cc1 (stereo unspecified)
inhibition [1]: 33.3% | inhibition [2]: 18.8% | inhibition [3]: 8.3% | inhibition [4]: inactive | inhibition [5]: 27.7% | Activity (Rattus norvegicus [8]): 13.4%
